Reference: ChEMBL document CHEMBL2407050, “Wilsonols A-L, megastigmane sesquiterpenoids from the leaves of Cinnamomum wilsonii” (J Nat Prod, 2013)
Calls of active or inactive are those of the source. Unless noted, the rule behind the calls is not given here.

Columns and labels:
SW480 = assay: Cytotoxicity against human SW480 cells after 48 hrs by MTS assay; type: functional, cell-based; conditions: SW480, 48 h
How it was run: (§1)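 Cells grown in DMEM or RPMI-1640 with 10% FBS at 37 °C under 5% CO₂. Adherent cells plated 12 h before dosing; suspension cells plated at dosing, initial density 1 × 10⁵ cells/mL. MTS (5 mg/mL stock) added for 4 h at 37 °C, then SDS lysis and OD at 595 nm. IC50 by Reed–Muench.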

HL-60 = assay: Cytotoxicity against human HL60 cells after 48 hrs by MTS assay; type: functional, cell-based; conditions: HL-60, 48 h; how it was run: as §1
SMMC-7721 [1] = assay: Cytotoxicity against human SMMC7721 cells after 48 hrs by MTS assay; type: functional, cell-based; conditions: SMMC-7721, 48 h; how it was run: as §1
MCF7 [2] = assay: Cytotoxicity against human MCF7 cells after 48 hrs by MTS assay; type: functional, cell-based; conditions: MCF7, 48 h; how it was run: as §1
A549 [3] = assay: Cytotoxicity against human A549 cells after 48 hrs by MTS assay; type: functional, cell-based; conditions: A549, 48 h; how it was run: as §1
B-cell = assay: Inhibition of LPS-induced mouse B lymphocytes proliferation after 48 hrs by CCK-8 assay; type: functional
How it was run: (§2)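 Murine splenocytes, 2.5 × 10⁶ per well, co-treated with compounds at various concentrations plus ConA (5 μg/mL, T-cell stimulus) or LPS (B-cell stimulus). Cultured 48 h at 37 °C, 5% CO₂; CCK-8 added for the last 4 h, A450 read against a 600 nm reference. Triplicate means; change expressed relative to the stimulated positive control. >10% inhibition counted as active.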

[4] = Cytotoxicity against mouse B lymphocytes after 48 hrs by CCK-8 assay; conditions: b-cell
How it was run: (§3)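 Splenocyte toxicity run without ConA or LPS at 5 × 10⁶ cells/200 μL/well. Cultured 48 h at 37 °C, 5% CO₂ with CCK-8 during the final 4 h; A450 read against a 600 nm reference. Viability (%) = compound OD450 / […] OD450 × 100.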

T-cell = assay: Inhibition of ConA-induced mouse T lymphocytes proliferation after 48 hrs by CCK-8 assay; type: functional; how it was run: as §2
[5] = Cytotoxicity against mouse T lymphocytes after 48 hrs by CCK-8 assay; conditions: t-cell; how it was run: as §3
[6] = Selectivity index, ratio of IC50 for human BEAS2B cells to IC50 for human SW480 cells; type: functional
How it was run: (§4)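 Ratio of the Beas-2B IC50 to the IC50 for each cancer line. Both IC50s come from the 48 h MTS viability assay with Reed–Muench calculation.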

[7] = Selectivity index, ratio of IC50 for human BEAS2B cells to IC50 for human HL60 cells; type: functional; how it was run: as §4
[8] = Cytotoxicity against human BEAS2B cells after 48 hrs by MTS assay; type: cell-based; conditions: beas-2b; how it was run: as §1
SMMC-7721 [9] = assay: Selectivity index, ratio of IC50 for human BEAS2B cells to IC50 for human SMMC7721 cells; type: functional; how it was run: as §4
A549 [10] = assay: Selectivity index, ratio of IC50 for human BEAS2B cells to IC50 for human A549 cells; type: functional; how it was run: as §4
MCF7 [11] = assay: Selectivity index, ratio of IC50 for human BEAS2B cells to IC50 for human MCF7 cells; type: functional; how it was run: as §4

| SMILES | IC50 (SW480) | IC50 (HL-60) | IC50 (SMMC-7721 [1]) | IC50 (MCF7 [2]) | IC50 (A549 [3]) | inhibition (B-cell) | Activity [4] | inhibition (T-cell) | Activity [5] | Ratio IC50 [6] | Ratio IC50 [7] | Activity [8] | Ratio IC50 (SMMC-7721 [9]) | Ratio IC50 (A549 [10]) | Ratio IC50 (MCF7 [11]) |
| --- | --- | --- | --- | --- | --- | --- | --- | --- | --- | --- | --- | --- | --- | --- | --- |
| C[C@@H](O)/C=C/[C@@H]1C(C)(C)[C@H](O)C[C@@H](O)[C@]1(C)O | > 10 µM | > 10 µM | > 10 µM | > 10 µM | > 10 µM |  |  |  |  |  |  |  |  |  |  |
| CC(O)/C=C/[C@H]1[C@H](C)[C@H](O)[C@@H](O)CC1(C)C (mixture of isomers) [WILSONOL E] | > 10 µM | > 10 µM | > 10 µM | > 10 µM | > 10 µM |  |  |  |  |  |  |  |  |  |  |
| C[C@H](O)CCC1=C(CO)C[C@@H](O)CC1(C)C | > 10 µM | > 10 µM | > 10 µM | > 10 µM | > 10 µM | Active | Non-toxic | Active | Non-toxic |  |  |  |  |  |  |
| C[C@@H](O)/C=C/[C@@]1(O)C(C)(C)C[C@H](O)[C@@H](O)[C@@]1(C)O [WILSONOL H] | > 10 µM | > 10 µM | > 10 µM | > 10 µM | > 10 µM |  |  |  |  |  |  |  |  |  |  |
| C[C@@H](O)/C=C/[C@H]1C(CO)=CC(=O)CC1(C)C | > 10 µM | > 10 µM | > 10 µM | > 10 µM | > 10 µM |  |  |  |  |  |  |  |  |  |  |
| C[C@H](O)/C=C/[C@@]1(O)[C@H](C)[C@H](O)[C@@H](O)CC1(C)C [WILSONOL A] | > 10 µM | > 10 µM | > 10 µM | > 10 µM | > 10 µM |  | Non-toxic | Active | Non-toxic |  |  |  |  |  |  |
| C[C@@H]1[C@H](O)[C@@H](O)CC(C)(C)[C@@]1(O)/C=C/[C@@H](C)O [WILSONOL B] | > 10 µM | > 10 µM | > 10 µM | > 10 µM | > 10 µM |  | Non-toxic | Active | Non-toxic |  |  |  |  |  |  |
| CC1=C(CC[C@H](C)O)C(C)(C)C[C@H](O[C@@H]2O[C@H](CO)[C@@H](O)[C@H](O)[C@H]2O)C1 | 12 µM | 5 µM | 3.1 µM | 3.4 µM | 2.5 µM |  | Non-toxic |  | Non-toxic | >16 | >16 | Non-toxic | >16 | >16 | >16 |
| C[C@@H](O)/C=C/[C@@]1(O)[C@@H](C)C[C@H](O)CC1(C)C | > 10 µM | > 10 µM | > 10 µM | > 10 µM | > 10 µM | Active | Non-toxic | Active | Non-toxic |  |  |  |  |  |  |
| C[C@@H]1[C@H](O)[C@@H](O)CC(C)(C)[C@H]1/C=C/[C@H](C)O | > 10 µM | > 10 µM | > 10 µM | > 10 µM | > 10 µM |  | Non-toxic |  | Non-toxic |  |  |  |  |  |  |
| C[C@@H](O)/C=C/[C@H]1[C@H](CO)C[C@H](O)CC1(C)C | > 10 µM | > 10 µM | > 10 µM | > 10 µM | > 10 µM |  | Non-toxic |  | Non-toxic |  |  |  |  |  |  |
| C[C@@H]1C[C@H](O)CC(C)(C)[C@]1(O)CC[C@@H](C)O [WILSONOL F] | > 10 µM | > 10 µM | > 10 µM | > 10 µM | > 10 µM |  | Non-toxic |  | Non-toxic |  |  |  |  |  |  |
| CC1=C(CC[C@@H](C)O)C(C)(C)C[C@H](O)[C@@H]1O | > 10 µM | > 10 µM | > 10 µM | > 10 µM | > 10 µM | Active | Non-toxic |  | Non-toxic |  |  |  |  |  |  |
| CC(=O)/C=C/[C@@]1(O)[C@H](C)[C@H](O[C@@H]2O[C@H](CO)[C@@H](O)[C@H](O)[C@H]2O)[C@@H](O)CC1(C)C | > 10 µM | > 10 µM | > 10 µM | > 10 µM | > 10 µM |  | Non-toxic |  | Non-toxic |  |  |  |  |  |  |
| COC(=O)/C=C(C)\C=C\[C@@]1(O)C(C)=CC(=O)CC1(C)C | > 10 µM | > 10 µM | > 10 µM | > 10 µM | > 10 µM | inactive | Non-toxic | inactive | Non-toxic |  |  |  |  |  |  |
| CC(=O)/C=C/[C@@]1(O)[C@H](C)[C@H](O)[C@@H](O)CC1(C)C [WILSONOL C] | > 10 µM | > 10 µM | > 10 µM | > 10 µM | > 10 µM |  | Non-toxic |  | Non-toxic |  |  |  |  |  |  |
